Activity calls are given as the source filed them. No cut-off for these calls is given here.
How the values were obtained:
Macrophage [1] = assay: Inhibition of LPS-induced NO production in C57BL/6 mouse macrophages preincubated with compound for 1 hr before LPS challenge measured after 24 hrs by Griess method; assay type: functional, cell-based; settings: C57BL/6, Macrophage
Method in brief: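 Peritoneal macrophages harvested from male C57BL/6J mice 3 days after ip thioglycollate; 1 × 10^5 cells/well in RPMI-1640 + 5% newborn calf serum, nonadherent cells removed after 2 h. Compounds added 1 h before LPS 1 μg/mL; 24 h later supernatant nitrite read by Griess reagent at 570 nm against a nitrite standard curve. IC50 from ≥2 experiments in triplicate; selectivity index = cytotoxicity IC50 / NO-inhibition IC50.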

[2] = Cytotoxicity against C57BL/6 mouse macrophages after 24 hrs by MTT assay; assay type: cell-based; settings: C57BL/6, Macrophage
Method in brief: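 Thioglycollate-elicited peritoneal macrophages from male C57BL/6 mice, 1 × 10^5 cells/well, adhered 2 h, then exposed to compounds 24 h. Washed, MTT (5 mg/mL in PBS) added 4 h at 37 °C, formazan dissolved in DMSO, absorbance 570 nm.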

Macrophage [3] = assay: Selectivity index, ratio of IC50 for C57BL/6 mouse macrophages to IC50 for LPS-induced NO production in C57BL/6 mouse macrophages
Mus musculus [4] = assay: Antiinflammatory activity in Kunming mouse assessed as inhibition of croton oil-induced ear edema at 5 umol/kg, po administered before challenge relative to vehicle-treated control; assay type: functional
Method in brief: (§1)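 Male Kunming mice; croton oil applied topically to left ear at 0.4 mg/ear. Test agent or equal-volume vehicle given 1 h before (po 5, 10, 20 μmol/kg; sc 77, 154, 308 μmol/kg). Euthanized under pentobarbital 4 h after croton oil; 8 mm ear punches weighed, left minus right weight = edema; inhibition vs vehicle group. n = 10 (po) or 8–9 (sc); mean ± SEM.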

Mus musculus [5] = assay: Antiinflammatory activity in Kunming mouse assessed as inhibition of croton oil-induced ear edema at 10 umol/kg, po administered before challenge relative to vehicle-treated control; assay type: functional; method in brief: as §1
Mus musculus [6] = assay: Antiinflammatory activity in Kunming mouse assessed as inhibition of croton oil-induced ear edema at 20 umol/kg, po administered before challenge relative to vehicle-treated control; assay type: functional; method in brief: as §1
Mus musculus [7] = assay: Antiinflammatory activity in specific pathogen-free COPD-like lung inflammation BALB/c mouse model assessed as inhibition of IL-8 level at 2 umol/kg/day, po for 35 days measured 24 hrs post last dose relative to vehicle-treated control; assay type: functional
Method in brief: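 SPF male BALB/c mice (18−20 g) exposed to cigarette smoke 5 min twice daily (days 2–13, 15–35) plus 20 μg LPS in 30 μL saline (days 1, 14). Oral drug 2 μmol/kg daily for 35 days, 1 h before exposure. Killed ~24 h after last dose; lungs lavaged 3× with 0.8 mL ice-cold saline; IL-8 in BAL supernatant by ELISA; n = 8−11, mean ± SEM.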

Macrophage [8] = assay: Inhibition of intrinsic NO production in C57BL/6 mouse macrophages at 10 uM measured after 24 hrs by Griess method; assay type: functional, cell-based
Method in brief: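 Unstimulated peritoneal macrophages (no LPS) cultured 2 h, then exposed to compound at 10 μM for 24 h. Supernatant nitrite measured by Griess assay at 570 nm against a standard curve; untreated, vehicle and LPS (1 μg/mL) wells as controls. Three independent experiments, mean ± SEM.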

Macrophage [9] = assay: Inhibition of LPS-induced iNOS expression in C57BL/6 mouse macrophages preincubated at 1 uM for 1 hr before LPS challenge measured after 24 hrs by immunoblotting; assay type: functional, cell-based
Method in brief: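 Male C57BL/6 peritoneal macrophages pretreated 1 h with compound at 1 μM, then LPS 1 μg/mL for 24 h. Lysates resolved on 10% SDS-PAGE and transferred to PVDF; blots probed with rabbit anti-iNOS and anti-β-actin (1:1000, overnight 4 °C), visualized by ECL. iNOS/β-actin ratio from densitometry; three independent experiments, mean ± SEM.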

Mus musculus [10] = assay: Antiinflammatory activity in Kunming mouse assessed as inhibition of croton oil-induced ear edema at 77 umol/kg, sc administered before challenge relative to vehicle-treated control; assay type: functional; method in brief: as §1
Mus musculus [11] = assay: Antiinflammatory activity in Kunming mouse assessed as inhibition of croton oil-induced ear edema at 154 umol/kg, sc administered before challenge relative to vehicle-treated control; assay type: functional; method in brief: as §1
Mus musculus [12] = assay: Antiinflammatory activity in Kunming mouse assessed as inhibition of croton oil-induced ear edema at 308 umol/kg, sc administered before challenge relative to vehicle-treated control; assay type: functional; method in brief: as §1
Mus musculus [13] = assay: Antiinflammatory activity in specific pathogen-free COPD-like lung inflammation BALB/c mouse model assessed as inhibition of white blood cells at 2 umol/kg/day, po for 35 days measured 24 hrs post last dose relative to vehicle-treated control; assay type: functional, organism-based
Method in brief: (§2)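 Male SPF BALB/c mice (18−20 g) given cigarette smoke 5 min twice daily (days 2−13, 15−35) plus LPS 20 μg in 30 μL saline on days 1 and 14. Oral dosing 1 h before first exposure, daily for 35 days. BAL (3 × 0.8 mL ice-cold saline) collected about 24 h after final dose. Centrifuged pellet resuspended in 200 μL PBS and counted by hemocytometer for differential cells.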

Mus musculus [14] = assay: Antiinflammatory activity in specific pathogen-free COPD-like lung inflammation BALB/c mouse model assessed as inhibition of eosinophils at 2 umol/kg/day, po for 35 days measured 24 hrs post last dose relative to vehicle-treated control; assay type: functional, organism-based; method in brief: as §2
Mus musculus [15] = assay: Antiinflammatory activity in specific pathogen-free COPD-like lung inflammation BALB/c mouse model assessed as inhibition of TNFalpha level at 2 umol/kg/day, po for 35 days measured 24 hrs post last dose relative to vehicle-treated control; assay type: functional, organism-based
Method in brief: (§3)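 Male SPF BALB/c mice (18−20 g) exposed to cigarette smoke 5 min twice daily on days 2−13 and 15−35, with 20 μg LPS in 30 μL saline on days 1 and 14. Dosed orally 1 h before first exposure, daily for 35 days. Lungs lavaged 3× with 0.8 mL ice-cold saline about 24 h after last dose. Supernatant cytokines measured by ELISA. n = 8−11, mean ± SEM, Student's t test.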

Mus musculus [16] = assay: Antiinflammatory activity in specific pathogen-free COPD-like lung inflammation BALB/c mouse model assessed as inhibition of IL-1beta level at 2 umol/kg/day, po for 35 days measured 24 hrs post last dose relative to vehicle-treated control; assay type: functional, organism-based; method in brief: as §3
Mus musculus [17] = assay: Antiinflammatory activity in specific pathogen-free COPD-like lung inflammation BALB/c mouse model assessed as inhibition of IL-6 level at 2 umol/kg/day, po for 35 days measured 24 hrs post last dose relative to vehicle-treated control; assay type: functional, organism-based; method in brief: as §3
[18] = Toxicity in Kunming mouse administered orally as single dose measured over 14 days; assay type: organism-based; settings: in vivo, po
Method in brief: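 SPF Kunming mice, half male and half female, fasted 16 h with water allowed, then weighed and randomized at 10/group. Single gavage dose (0.1 mL/10 g) at various doses, with solvent-only controls. Survival monitored for 14 days.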

SMILES | IC50 (Macrophage [1]) [nM] | IC50 [2] [nM] | Ratio IC50 (Macrophage [3]) | inhibition (Macrophage [8]) | inhibition (Macrophage [9]) | other results
COC(=O)[C@]12OC[C@]34[C@H]([C@@H](O)[C@@H]1O)[C@@]1(C)CC(=O)C(O)=C(C)[C@@H]1C[C@H]3OC(=O)[C@H](OC(=O)C=C(C)C)[C@@H]24 [BRUSATOL] | 50 | 140 |  |  |  | inhibition in vivo at 5 µmol/kg (Mus musculus [4]): 24.3%; inhibition in vivo at 10 µmol/kg (Mus musculus [5]): 27.1%; inhibition in vivo at 20 µmol/kg (Mus musculus [6]): 46.8%; inhibition in vivo at 2 µmol/kg (Mus musculus [7]): 46%
CC(C)=CC(=O)O[C@H]1C(=O)O[C@@H]2C[C@H]3C(C)=C(O)C(=O)C[C@]3(C)[C@H]3[C@@H](O)[C@H](O)[C@]4(C(=O)OCCCCOc5no[n+]([O-])c5S(=O)(=O)c5ccccc5)OC[C@]32[C@@H]14 | 1100 | 3000 | 2.7 |  |  | 
CC(C)=CC(=O)O[C@H]1C(=O)O[C@@H]2C[C@H]3C(C)=C(O)C(=O)C[C@]3(C)[C@H]3[C@@H](O)[C@H](O)[C@]4(C(=O)O)OC[C@]32[C@@H]14 | > 10000 | > 10000 |  | Active | Active | 
COC(=O)[C@]12OC[C@]34[C@H]([C@@H](O)[C@@H]1O)[C@@]1(C)CC(=O)C(OC(=O)c5ccccc5C(=O)OCCCCOc5no[n+]([O-])c5S(=O)(=O)c5ccccc5)=C(C)[C@@H]1C[C@H]3OC(=O)[C@H](OC(=O)C=C(C)C)[C@@H]24 | 690 | 1300 | 1.9 |  |  | 
CC(C)=CC(=O)O[C@H]1C(=O)O[C@@H]2C[C@H]3C(C)=C(O)C(=O)C[C@]3(C)[C@H]3[C@@H](O)[C@H](OC(=O)CCC(=O)OCCCCOc4no[n+]([O-])c4S(=O)(=O)c4ccccc4)[C@]4(C(=O)O)OC[C@]32[C@@H]14 | 11000 | > 10000 |  | inactive | Active | 
CC(C)=CC(=O)O[C@H]1C(=O)O[C@@H]2C[C@H]3C(C)=C(OC(=O)CCC(=O)OCCCCOc4no[n+]([O-])c4S(=O)(=O)c4ccccc4)C(=O)C[C@]3(C)[C@H]3[C@@H](O)[C@H](O)[C@]4(C(=O)O)OC[C@]32[C@@H]14 | 1300 | > 10000 | >7.6 | inactive | Active | 
CC(C)=CC(=O)O[C@H]1C(=O)O[C@@H]2C[C@H]3C(C)=C(OC(=O)CCC(=O)OCCCCOc4no[n+]([O-])c4S(=O)(=O)c4ccccc4)C(=O)C[C@]3(C)[C@H]3[C@@H](O)[C@H](OC(=O)CCC(=O)OCCCCOc4no[n+]([O-])c4S(=O)(=O)c4ccccc4)[C@]4(C(=O)O)OC[C@]32[C@@H]14 | 67 | > 10000 | >149 | inactive | Active | inhibition in vivo at 5 µmol/kg (Mus musculus [4]): 0.9%; inhibition in vivo at 10 µmol/kg (Mus musculus [5]): 6.4%; inhibition in vivo at 20 µmol/kg (Mus musculus [6]): 7.8%; inhibition in vivo at 77 µmol/kg (Mus musculus [10]): 31.4%; inhibition in vivo at 154 µmol/kg (Mus musculus [11]): 61%; inhibition in vivo at 308 µmol/kg (Mus musculus [12]): 76.5%; inhibition in vivo at 2 µmol/kg (Mus musculus [7]): 48%; inhibition (Mus musculus [13]): Active; inhibition (Mus musculus [14]): Active; inhibition (Mus musculus [15]): Active; inhibition (Mus musculus [16]): Active; inhibition (Mus musculus [17]): Active; LD50 at 336 h [18]: > 3850 µmol/kg

Second part, led by results:

IC50 (Macrophage [1]) [nM] | SMILES | IC50 [2] [nM] | Ratio IC50 (Macrophage [3]) | inhibition (Macrophage [8]) | inhibition (Macrophage [9]) | other results
210 | COC(=O)[C@]12OC[C@]34[C@H]([C@@H](O)[C@@H]1O)[C@@]1(C)CC(=O)C(O)=C(C)[C@@H]1C[C@H]3OC(=O)[C@H](OC(=O)CCC(=O)OCCCCOc1no[n+]([O-])c1S(=O)(=O)c1ccccc1)[C@@H]24 | 1200 | 5.7 |  |  | 
2200 | CC(C)=CC(=O)O[C@H]1C(=O)O[C@@H]2C[C@H]3C(C)=C(O)C(=O)C[C@]3(C)[C@H]3[C@@H](O)[C@H](O)[C@]4(C(=O)OCc5ccc(OCc6c(-c7ccccc7)no[n+]6[O-])cc5)OC[C@]32[C@@H]14 | 3900 | 1.8 |  |  | 
47 | COC(=O)[C@]12OC[C@]34[C@H]([C@@H](O)[C@@H]1O)[C@@]1(C)CC(=O)C(OC(=O)CCC(=O)OCc5ccc(OCc6c(-c7ccccc7)no[n+]6[O-])cc5)=C(C)[C@@H]1C[C@H]3OC(=O)[C@H](OC(=O)C=C(C)C)[C@@H]24 | 150 | 3.2 | Active |  | 
2100 | COC(=O)[C@]12OC[C@]34[C@H]([C@@H](O)[C@@H]1O)[C@@]1(C)CC(=O)C(OCc5ccc(OCc6c(-c7ccccc7)no[n+]6[O-])cc5)=C(C)[C@@H]1C[C@H]3OC(=O)[C@H](OC(=O)C=C(C)C)[C@@H]24 | > 10000 | >4.7 |  |  | 
380 | COC(=O)[C@]12OC[C@]34[C@H]([C@@H](O)[C@@H]1O)[C@@]1(C)CC(=O)C(O)=C(C)[C@@H]1C[C@H]3OC(=O)[C@H](OC(=O)CCC(=O)OCc1ccc(OCc3c(-c5ccccc5)no[n+]3[O-])cc1)[C@@H]24 | 820 | 2.2 |  |  | 

From ChEMBL document CHEMBL3352594 (J Med Chem, 2014)
